Measurements from ChEMBL document CHEMBL5143609, “Enigmazole C: A Cytotoxic Macrocyclic Lactone and Its Ring-Opened Derivatives from a New Species of Homophymia Sponge” (2022).

Key:
Type in all cases: functional
Settings in all cases: for CC50: read-out: LC50 (the source's name)
PSN1 = experiment: Cytotoxicity against human PSN1 cells
Method in brief: (§1)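 Cell-growth inhibition was tested in human tumor lines: A-549 lung carcinoma, HT-29 colorectal carcinoma, MDA-MB-231 breast adenocarcinoma and PSN-1 pancreatic adenocarcinoma. GI50 is the concentration giving 50% inhibition of cell growth, calculated by a literature procedure. TGI and LC50 endpoints were also reported.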

MDA-MB-231 = experiment: Cytotoxicity against human MDA-MB-231 cells; method in brief: as §1
HT-29 = experiment: Cytotoxicity against human HT-29 cells; method in brief: as §1
A549 = experiment: Cytotoxicity against human A549 cells; method in brief: as §1

With `C=C(C[C@@H](C)C[C@@H]1CC(=O)C=C(/C=C/CC[C@H](C)C(=O)O)O1)C[C@H](O)c1coc(/C=C(/C)[C@@H](C)OC)n1` the GI50 (PSN1) was 1.1 µM, the TGI (PSN1) was > 19 µM and the CC50 (PSN1) was > 19 µM. The GI50 (MDA-MB-231) was 4.1 µM, the TGI (MDA-MB-231) was > 19 µM and the CC50 (MDA-MB-231) was > 19 µM. For the same compound, the GI50 (HT-29) was 1 µM, the TGI (HT-29) was 3.7 µM and the CC50 (HT-29) was > 19 µM. The GI50 (A549) was 1.4 µM, the TGI (A549) was > 19 µM and the CC50 (A549) was > 19 µM.
With `C=C1CC(C)CC2CC(=O)C=C(C[C@H](O)CC[C@H](C)C(=O)OC(c3coc(/C=C(/C)C(C)OC)n3)C1)O2` (some centres undefined) the GI50 (PSN1) was 8.7 µM, the TGI (PSN1) was > 19 µM and the CC50 (PSN1) was > 19 µM. The GI50 (MDA-MB-231) was > 19 µM, the TGI (MDA-MB-231) was > 19 µM and the CC50 (MDA-MB-231) was > 19 µM. For the same compound, the GI50 (HT-29) was 18 µM, the TGI (HT-29) was > 19 µM and the CC50 (HT-29) was > 19 µM. The GI50 (A549) was 9.9 µM, the TGI (A549) was > 19 µM and the CC50 (A549) was > 19 µM.
